In ChEMBL document CHEMBL4028828, “Syntheses of benzophenone-xanthone hybrid polyketides and their antibacterial activities” (2017):
Values after ≈ are worked out from the molar mass of the structure shown. Active and inactive are the calls of the source. The rule behind the calls is not given here.

Tests used:
Format in all cases: functional
Staphylococcus aureus = experiment: Antibacterial activity against Staphylococcus aureus NBRC 100910 after overnight incubation by microdilution method
Outline: (§1)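 Broth microdilution MIC, modified Eloff method. Compounds were dissolved in DMSO (under 5%) and tested in duplicate. Two-fold serial dilution followed by overnight incubation at 37 °C. MIC is the lowest concentration inhibiting growth.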

Klebsiella pneumoniae = experiment: Antibacterial activity against Klebsiella pneumoniae NBRC 14940 after overnight incubation by microdilution method; outline: as §1
Escherichia coli = experiment: Antibacterial activity against Escherichia coli NBRC 102203 after overnight incubation by microdilution method; outline: as §1
Bacillus subtilis = experiment: Antibacterial activity against Bacillus subtilis NBRC 13719 after overnight incubation by microdilution method; outline: as §1
[1] = Staphylococcus aureus, NBRC 100910, read-out: MIC
[2] = Bacillus subtilis, NBRC 13719, read-out: MIC

MIC (Staphylococcus aureus; [1]) [µM]	MIC (Bacillus subtilis; [2]) [µM]	MIC (Staphylococcus aureus) [µM]	MIC (Bacillus subtilis) [µM]	SMILES	Activity (Klebsiella pneumoniae)	Activity (Escherichia coli)
> 100	> 100			Oc1ccc(O)c(O)c1	inactive	inactive
> 100	> 100			COc1cc(OC)c(C(=O)c2ccccc2)cc1OC	inactive	inactive
> 100	> 100			COc1cc(O)c2c(=O)c3c(OC)cc(OC)cc3oc2c1	inactive	inactive
100 (≈ 22.8 µg/mL)	> 100			O=c1c2ccccc2oc2cc(O)cc(O)c12	inactive	inactive
> 100	> 100			COc1cc(OC)c2c(=O)c3c(O)cc(O)cc3oc2c1	inactive	inactive
> 100	> 100			COc1cc(OC)c(C(O)c2ccccc2)cc1OC (stereo not drawn)	inactive	inactive
100 (≈ 24.4 µg/mL)	> 100			O=c1c2ccc(O)cc2oc2cc(O)cc(O)c12	inactive	inactive
50 (≈ 13 µg/mL)	> 100			O=c1c2c(O)cc(O)cc2oc2cc(O)cc(O)c12	inactive	inactive
> 100	> 100			COc1cc(OC)c2c(=O)c3c(O)cc(O)c(C(c4ccccc4)c4cc(OC)c(OC)cc4OC)c3oc2c1 (racemic)	inactive	inactive
	> 100	25 (≈ 12.1 µg/mL)		COc1cc(OC)c(C(c2ccccc2)c2c(O)cc(O)c3c(=O)c4ccccc4oc23)cc1OC (racemic) [listing 1 of 2 here]		
	12.5 (≈ 6.26 µg/mL)			COc1cc(OC)c(C(c2ccccc2)c2c(O)cc(O)c3c(=O)c4ccc(O)cc4oc23)cc1OC (racemic) [listing 1 of 2 here]		
> 100	> 100			COc1cc(OC)c2c(=O)c3c(O)cc(OC)c(C(c4ccccc4)c4cc(OC)c(OC)cc4OC)c3oc2c1 (racemic)	inactive	inactive
				COc1cc(OC)c(C(c2ccccc2)c2c(O)cc(O)c3c(=O)c4c(O)cc(O)cc4oc23)cc1OC (racemic)	inactive	inactive
				COc1cc(OC)c(C(c2ccccc2)c2c(O)cc(O)c3c(=O)c4ccc(O)cc4oc23)cc1OC (racemic) [listing 2 of 2 here]	inactive	inactive
				COc1cc(OC)c(C(c2ccccc2)c2c(O)cc(O)c3c(=O)c4ccccc4oc23)cc1OC (racemic) [listing 2 of 2 here]	inactive	inactive
		10 (≈ 4.85 µg/mL)		COc1cc(OC)c(C(c2ccccc2)c2c(O)cc(O)c3c(=O)c4ccccc4oc23)cc1OC (single isomer, unassigned; (+)) [listing 1 of 2 here]		
		10 (≈ 5.17 µg/mL)	50 (≈ 25.8 µg/mL)	COc1cc(OC)c(C(c2ccccc2)c2c(O)cc(O)c3c(=O)c4c(O)cc(O)cc4oc23)cc1OC (single isomer, unassigned; (+)) [listing 1 of 2 here]		
				COc1cc(OC)c(C(c2ccccc2)c2c(O)cc(O)c3c(=O)c4c(O)cc(O)cc4oc23)cc1OC (single isomer, unassigned; (+)) [listing 2 of 2 here]	inactive	inactive
				COc1cc(OC)c(C(c2ccccc2)c2c(O)cc(O)c3c(=O)c4ccccc4oc23)cc1OC (single isomer, unassigned; (+)) [listing 2 of 2 here]	inactive	inactive
		50 (≈ 24.2 µg/mL)		COc1cc(OC)c(C(c2ccccc2)c2c(O)cc(O)c3c(=O)c4ccccc4oc23)cc1OC (single isomer, unassigned; (-)) [listing 1 of 2 here]		
12.5 (≈ 6.46 µg/mL)	100 (≈ 51.7 µg/mL)			COc1cc(OC)c(C(c2ccccc2)c2c(O)cc(O)c3c(=O)c4c(O)cc(O)cc4oc23)cc1OC (single isomer, unassigned; (-)) [listing 1 of 2 here]		
				COc1cc(OC)c(C(c2ccccc2)c2c(O)cc(O)c3c(=O)c4c(O)cc(O)cc4oc23)cc1OC (single isomer, unassigned; (-)) [listing 2 of 2 here]	inactive	inactive
				COc1cc(OC)c(C(c2ccccc2)c2c(O)cc(O)c3c(=O)c4ccccc4oc23)cc1OC (single isomer, unassigned; (-)) [listing 2 of 2 here]	inactive	inactive
			10 (≈ 5.01 µg/mL)	COc1cc(OC)c(C(c2ccccc2)c2c(O)cc(O)c3c(=O)c4ccc(O)cc4oc23)cc1OC (stereo in doubt; (+)-2) [listing 1 of 2 here]		
				COc1cc(OC)c(C(c2ccccc2)c2c(O)cc(O)c3c(=O)c4ccc(O)cc4oc23)cc1OC (stereo in doubt; (+)-2) [listing 2 of 2 here]	inactive	inactive
10 (≈ 5.01 µg/mL)				COc1cc(OC)c(C(c2ccccc2)c2c(O)cc(O)c3c(=O)c4ccc(O)cc4oc23)cc1OC (stereo in doubt; (-)-2) [listing 1 of 2 here]		
				COc1cc(OC)c(C(c2ccccc2)c2c(O)cc(O)c3c(=O)c4ccc(O)cc4oc23)cc1OC (stereo in doubt; (-)-2) [listing 2 of 2 here]	inactive	inactive
1.25 (≈ 0.437 µg/mL)	1.25 (≈ 0.437 µg/mL)			CC1(C)S[C@@H]2[C@H](NC(=O)[C@H](N)c3ccccc3)C(=O)N2[C@H]1C(=O)O [AMPICILLIN]		
1.25 (≈ 0.604 µg/mL)	1.25 (≈ 0.604 µg/mL)			NC[C@H]1O[C@H](O[C@H]2[C@H](O)[C@@H](O[C@H]3O[C@H](CO)[C@@H](O)[C@H](N)[C@H]3O)[C@H](N)C[C@@H]2N)[C@H](N)[C@@H](O)[C@@H]1O [BEKANAMYCIN]		
